# Experimental data taken from PubChem BioAssay.
# The source made the active and inactive calls.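 The calls were made as follows, unless noted: active = a full or partial loss of lipid-probe fluorescence in the fish gall bladder, intestine or both, judged by eye; inactive = no fluorescence loss, or compound toxic to the fish.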
# Columns and labels:
# [1] = inhibitors of TNFa-induced NFkB p65 translocation, primary screen, imaging, HUVEC, MLSMR starter and 10KST1 sets (AID 438;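 active = inhibition above 20% together with a positive visual image hit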;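 also: compound added about 3h40 before a 20 min TNFalpha stimulation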;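 as to inhibition: signal is the nuclear over cytoplasmic p65 intensity ratio per well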); conditions: HUVEC TNFa-induced p65 nuclear translocation; cell count: measured here: nuclei count (cytotoxicity indicator), at 2.08 µM; inhibition: at 2 µM, stronger effect = higher value, 0% TNFa-plus-vehicle, 100% no-TNFa wells
# [2] = endothelial E-selectin expression blockers – imaging, HUVEC, immunofluorescence, MLSMR starter and 10KST1 sets, primary screen (AID 487;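 active = visually confirmed hit in the image check and inhibition above 20%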;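 as to inhibition: signal is fraction of cell area covered by stained E-selectin grains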;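 as to nuclei count: 100% = median nuclei count of all wells on the same plate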); conditions: HUVEC TNFalpha-induced E-selectin immunofluorescence imaging, at 2 µM; inhibition: stronger effect = higher value; nuclei count: measured here: cell number, toxicity
# [3] = Primary imaging screen for DUSP6 inhibitors that restore phospho-Erk in transfected HeLa cells, chemical complementation (AID 609;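 active = compounds giving at least 50% inhibition in the cell-based MKP-3 phosphatase rescue imaging test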;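 as to inhibition: phospho-Erk level distribution per well compared with pooled transfected vehicle control wells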); conditions: HeLa MKP-3 transfected, phospho-Erk imaging KS statistic, at 10 µM, cells stimulated with TPA for 15 min
# [4] = molecular target: Dual specificity protein phosphatase 6 (Homo sapiens) (UniProt Q16828); assay: as above; conditions: HeLa MKP-3 transfected, phospho-Erk imaging KS statistic; at 10 µM; stronger effect = higher value; cells stimulated with TPA for 15 min
# [5] = molecular target: Voltage-gated potassium channel subunit beta-2 (Rattus norvegicus) (UniProt P62483); assay: inhibitors of rat Kvbeta2 reductase activity – biochemical, NADPH fluorescence, primary screen (AID 622;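 active = fluorescence slope higher than the sample average by over 3 SD, cut at about -0.22 in these data, passing the limit was not always enough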;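 also: slope of raw intensity against log time taken from 70 to 1610 s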); conditions: recombinant KvBeta, 4-cyanobenzaldehyde reduction, at 10 µM, stronger effect = higher value
# [6] = molecular target: Voltage-gated potassium channel subunit beta-2 (Rattus norvegicus) (UniProt P62483); assay: enhancers of rat Kvbeta2 NADPH turnover – biochemical, NADPH fluorescence, primary screen (AID 623;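 active = NADPH fluorescence slope more negative than the mean of all samples by about 3 SD, 99.7% confidence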;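 also: fluorescence intensity change per second fitted from 20 to 320 s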); conditions: Recombinant KvBeta, NADPH fluorescence decrease slope, 10 min; at 10 µM; stronger effect = lower value
# [7] = molecular target: Muscarinic acetylcholine receptor M4 (Homo sapiens) (UniProt P08173); assay: M4-linked GIRK flux change, two-sided – cell-based, HEK293 M4/GIRK, thallium flux, BTC-AM, M4 allosteric agonist project, primary screen (AID 625;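 active = fluorescence slope after compound addition differing from the mean of all tested samples at 99.7% confidence, mostly higher but some lower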;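 also: thallium influx through GIRK channels coupled to M4 in HEK293 cells with BTC-AM dye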); conditions: at 10 µM, actives lie on both sides
# In short: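 Assay system: HEK293 cells with M4 receptor and GIRK channels / Controls: carbachol and DMSO controls / Schedule: 1 h dye loading, 2 min kinetic read / Technique: kinetic fluorescence with BTC-AM dye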
# [8] = inhibitors of larval lipid processing in zebrafish, primary screen, whole organism, PED6 fluorescence, gall bladder and intestine (AID 686); conditions: Zebrafish larvae PED6 lipid processing, fluorescence scoring; screened at 20 µM (by protocol);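 also: larvae 5 to 7 days old with five fish per well; signal comes from phospholipase A2 cleavage of quenched PED6 carried via bile; overnight exposure to compound and PED6 before scoring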
# In short: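 Doses: 20 µM single dose. Test system: live zebrafish larvae aged 5-7 days, whole organism. Quantity: five larvae per well. Measured by: By-eye fluorescence microscopy. Reagent: ingested quenched lipid PED6 at 100 nM. Read-out: visual per-well fluorescence inhibition score. Times: overnight exposure of larvae to compound plus PED6.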
# [9] = loss of swimming-algae plug formation – whole organism, Chlamydomonas reinhardtii, WT vs cilia-less mutant, absorbance, 96-well, primary screen (AID 463189;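 active = inhibition at or above 50% relative to wild type and mutant plate controls; inactive = inhibition below 50%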;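 also: 0% = wild type cc124 cells in DMSO and 100% = ciliumless bld1 mutant cells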); conditions: Chlamydomonas reinhardtii gravitaxis, OD600 absorbance, 2 days; at 10 µM; stronger effect = higher value
# [10] = measured here: cell density z-score
# [11] = measured here: nuclear c-Myc green intensity z-score
# [12] = measured here: nuclear pErk red intensity z-score, stronger effect = higher value
# Chain of Voltage-gated potassium channel subunit beta-2 (Rattus norvegicus) (P62483 whole entry, looked up): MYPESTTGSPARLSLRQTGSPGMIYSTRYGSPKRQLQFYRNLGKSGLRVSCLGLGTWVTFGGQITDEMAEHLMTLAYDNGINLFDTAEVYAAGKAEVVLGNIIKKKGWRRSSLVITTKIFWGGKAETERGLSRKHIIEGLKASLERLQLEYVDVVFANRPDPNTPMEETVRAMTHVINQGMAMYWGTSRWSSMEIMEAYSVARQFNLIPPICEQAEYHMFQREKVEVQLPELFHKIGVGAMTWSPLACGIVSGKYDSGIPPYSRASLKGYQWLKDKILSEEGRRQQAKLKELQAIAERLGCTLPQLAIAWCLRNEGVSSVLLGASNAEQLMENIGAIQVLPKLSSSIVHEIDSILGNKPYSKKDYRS
# Chain of Dual specificity protein phosphatase 6 (Homo sapiens) (Q16828 whole entry, looked up): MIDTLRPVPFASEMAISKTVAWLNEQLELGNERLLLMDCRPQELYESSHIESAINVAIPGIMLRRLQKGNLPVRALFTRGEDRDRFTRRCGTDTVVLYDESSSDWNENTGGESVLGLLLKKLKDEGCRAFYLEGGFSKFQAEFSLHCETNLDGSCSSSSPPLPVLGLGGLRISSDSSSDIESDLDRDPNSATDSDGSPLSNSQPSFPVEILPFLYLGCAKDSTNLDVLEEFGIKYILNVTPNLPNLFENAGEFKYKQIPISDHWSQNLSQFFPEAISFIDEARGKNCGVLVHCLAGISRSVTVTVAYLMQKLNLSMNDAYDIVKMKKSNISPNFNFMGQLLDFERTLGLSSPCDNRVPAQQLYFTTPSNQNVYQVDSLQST
# Chain of Muscarinic acetylcholine receptor M4 (Homo sapiens) (P08173 whole entry, looked up): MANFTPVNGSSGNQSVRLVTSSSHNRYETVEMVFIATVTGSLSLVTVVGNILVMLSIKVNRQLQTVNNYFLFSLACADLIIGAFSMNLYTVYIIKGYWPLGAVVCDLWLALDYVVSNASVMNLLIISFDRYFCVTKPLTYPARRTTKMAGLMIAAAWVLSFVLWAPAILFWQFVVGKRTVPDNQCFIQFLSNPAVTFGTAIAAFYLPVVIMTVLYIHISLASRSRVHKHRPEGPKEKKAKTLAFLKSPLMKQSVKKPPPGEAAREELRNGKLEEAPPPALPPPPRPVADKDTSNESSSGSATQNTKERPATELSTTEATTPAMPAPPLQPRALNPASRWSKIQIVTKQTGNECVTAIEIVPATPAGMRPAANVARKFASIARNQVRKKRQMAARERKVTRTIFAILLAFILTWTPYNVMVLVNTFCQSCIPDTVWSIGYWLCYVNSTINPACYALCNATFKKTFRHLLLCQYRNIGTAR
SMILES,cell count [1],inhibition [1],inhibition [2],nuclei count [2] [%],"z-score [3, 10]","z-score [3, 11]","z-score [3, 12]",inhibition [4],fluorescence slope [5],NADPH fluorescence slope [6],fluorescence slope [7],outcome [8],inhibition [9]
CC1(C)C2CCC1(C)C(NC(=O)CCN1CCCCC1)C2 (stereo unspecified),570,-3.7% (inactive),-89.2% (inactive),163,0.233,1.96,0.463,5.95% (inactive),-0.4 (inactive),-4.2e-05 (inactive),0.00508 (inactive),inactive,55.5% (active)
CCOc1ccc2c(c1)n([O-])c1c([n+]2=O)CCCC1,345,6.9% (inactive),-31.4% (inactive),84.7,-0.67,0.548,-1.91,23.4% (inactive),-0.4 (inactive),-0.000101 (inactive),0.0052 (inactive),inactive,32.8% (inactive)
CCOC(=O)/C=c1\s/c(=C(\C#N)C(=O)OCC)n(-c2ccccc2)c1=O,653,-4.6% (inactive),-12% (inactive),151,-0.465,-0.678,-0.157,1.42% (inactive),-0.359 (inactive),-6.6e-07 (inactive),0.00573 (inactive),inactive,-7.74% (inactive)
O=C(O)c1ccc(C2CCCCC2)cn1,532,0.5% (inactive),-129% (inactive),197,-1.16,0.871,-1.14,3.97% (inactive),-0.444 (inactive),-4.4e-05 (inactive),0.00555 (inactive),inactive,-1.91% (inactive)
CCCCC(CCC(=O)Nc1ccc(C(=O)OCC)cc1)C(=O)O (stereo unspecified),378,-11.3% (inactive),-153% (inactive),159,-0.634,-1.85,0.598,-0.608% (inactive),-0.468 (inactive),-0.000129 (inactive),0.00338 (inactive),inactive,5.13% (inactive)
CC(C)OCCCn1c(=N)c(C(N)=S)cc2c(=O)n3ccccc3nc21,619,-7.9% (inactive),-3% (inactive),149,1.16,-1.47,-1.15,17.7% (inactive),-0.454 (inactive),-4.1e-05 (inactive),0.00453 (inactive),inactive,22.8% (inactive)
COc1cccc(C2/C(=C(\O)c3ccc4c(c3)OCCO4)C(=O)C(=O)N2CCCN(C)C)c1OC (stereo unspecified),396,1.1% (inactive),-21.2% (inactive),174,0.231,-0.342,2,-6.86% (inactive),-0.452 (inactive),-9.9e-05 (inactive),0.00452 (inactive),inactive,18.1% (inactive)
N#Cc1nc(COc2ccc(Br)cc2)oc1NCCN1CCOCC1,510,-5.5% (inactive),-38.7% (inactive),169,0.361,0.776,1.07,7.7% (inactive),-0.432 (inactive),-4.4e-05 (inactive),0.00542 (inactive),inactive,-13.6% (inactive)
O=C(NCc1cccnc1)NC(C(F)(F)F)C(F)(F)F,671,-1.2% (inactive),-24.5% (inactive),148,0.957,-0.408,-4.89,1.63% (inactive),-0.454 (inactive),-5.1e-05 (inactive),0.00444 (inactive),inactive,-3.5% (inactive)
O=C1OC(N2CCN(C/C=C/c3ccccc3)CC2)c2ccccc21 (stereo unspecified),390,-1.2% (inactive),-65.2% (inactive),168,0.231,-0.597,0.38,14% (inactive),-0.458 (inactive),-0.000109 (inactive),0.00426 (inactive),inactive,28.9% (inactive)
CCOC(=O)CSc1nc(N2CCOCC2)c2c(c1C#N)CC(C)(C)N(C)C2,531,-4.6% (inactive),-19.7% (inactive),102,-0.379,0.944,-0.77,1.42% (inactive),-0.505 (inactive),4.1e-05 (inactive),0.00477 (inactive),inactive,33.8% (inactive)
N#Cc1nc(-c2cccs2)oc1NCc1ccccc1Cl,657,3.4% (inactive),-84% (inactive),107,-2.24,1.03,1.6,1.63% (inactive),-0.513 (inactive),-3.2e-05 (inactive),0.00761 (inactive),inactive,-1.01% (inactive)
Cc1nc(=O)c(-c2ccccc2)c(C)n1-c1ccc(S(N)(=O)=O)cc1,568,-4.9% (inactive),-74.8% (inactive),154,0.3,0.245,1.29,7.93% (inactive),-0.406 (inactive),-4.5e-05 (inactive),0.00537 (inactive),inactive,-8.67% (inactive)
O=C(c1cc(N2CCCCC2)nc2ccccc12)N1CCOCC1,627,3.5% (inactive),-37.7% (inactive),159,-1.1,2.14,1.42,-15% (inactive),-0.422 (inactive),-1.2e-05 (inactive),0.0052 (inactive),inactive,1.82% (inactive)
COC(=O)C1CCN(c2nc3ccccc3nc2C(C#N)C(=O)NCCc2ccccc2)CC1 (stereo unspecified),600,-8.8% (inactive),-60.5% (inactive),199,0.0104,-0.0979,-0.225,1.42% (inactive),-0.356 (inactive),-5.2e-05 (inactive),0.00365 (inactive),inactive,-8.92% (inactive)
C/C(=N\O)C(=O)NCCCn1ccnc1,636,-10.8% (inactive),26.6% (inactive),94.5,-0.252,0.0271,0.47,-0.233% (inactive),-0.478 (inactive),-0.000143 (inactive),0.00635 (inactive),inactive,-9.7% (inactive)
CC(=O)CCn1c(=O)n(CCC(C)=O)c(=O)n(CCC(C)=O)c1=O,352,-1.6% (inactive),-7% (inactive),97.7,-1.19,2.07,-0.0971,5.42% (inactive),-0.512 (inactive),-4.3e-05 (inactive),0.00631 (inactive),inactive,-14.3% (inactive)
CSc1nc2[nH]c3c(c2c2nnnn12)CCCC3,571,-2.3% (inactive),-139% (inactive),145,0.625,0.274,-0.282,13.4% (inactive),-0.341 (inactive),0.000139 (inactive),0.00402 (inactive),inactive,79.4% (active)
COC(=O)c1ccc(C2/C(=C(\O)c3ccc4c(c3)OCCO4)C(=O)C(=O)N2CCCN(C)C)cc1 (stereo unspecified),366,-2.2% (inactive),1.3% (inactive),91.5,-1.2,-0.278,0.407,9.82% (inactive),-0.442 (inactive),-0.000114 (inactive),0.00519 (inactive),inactive,25% (inactive)
COc1ccccc1C(=O)Nc1cc(Cl)ccc1O,582,-2.4% (inactive),-76% (inactive),123,-1.1,0.45,1.34,9.42% (inactive),-0.431 (inactive),-0.000129 (inactive),0.00516 (inactive),inactive,21.5% (inactive)
CCN(CC)CCOC(=O)c1c(C)n(C)c2ccc(OC)cc12,669,-3.7% (inactive),-50.2% (inactive),150,0.791,-1.04,-1.03,4.37% (inactive),-0.466 (inactive),-0.000107 (inactive),0.00645 (inactive),inactive,32.6% (inactive)
CCCCC(=O)C1CCN(Cc2ccccc2)CC1,371,-0.5% (inactive),19.3% (inactive),177,0.378,0.471,0.337,-0.584% (inactive),-0.469 (inactive),-0.000111 (inactive),0.00375 (inactive),inactive; toxic,126% (active)
Cc1nnc2n(C3CCCCC3)c(=O)c3c4c(sc3n12)COC(C)(C)C4,471,-0.7% (inactive),-19% (inactive),96.4,-2.3,1.13,-0.467,-3.97% (inactive),-0.389 (inactive),7.7e-06 (inactive),0.00567 (inactive),inactive,11.1% (inactive)
CCCC(=O)N1CCc2[nH]c3ccccc3c2C1,502,4.2% (inactive),1.1% (inactive),167,0.76,0.615,-0.975,-5.62% (inactive),-0.485 (inactive),-2.8e-05 (inactive),0.0054 (inactive),inactive,-3.97% (inactive)
CC1(C)C2CCC1(C)C(OC(=O)CC(=O)O)C2 (stereo unspecified),566,-2% (inactive),-63.5% (inactive),143,0.899,-0.605,0.67,1.98% (inactive),-0.382 (inactive),-4.1e-05 (inactive),0.00679 (inactive),inactive,5.19% (inactive)
O=C(O)C1CC(=O)N(Cc2cccs2)C1 (stereo unspecified),557,-4.7% (inactive),-73.2% (inactive),165,0.677,0.857,-1.54,17.8% (inactive),-0.404 (inactive),-3e-05 (inactive),0.00636 (inactive),inactive,-9.05% (inactive)
O=C(CC(c1ccco1)S(=O)(=O)c1ccccc1)c1ccc(F)cc1 (stereo unspecified),585,-2% (inactive),-105% (inactive),138,-0.324,0.355,1.32,-14.6% (inactive),-0.413 (inactive),-0.000113 (inactive),0.00466 (inactive),inactive,28.8% (inactive)
